Compound activity (PubChem)
PAFAH1B3 FP inh: PAFAH1B3 (human) inhibition; recombinant PAFAH1B3, FP-rhodamine probe, fluorescence polarization; inhibition, % at 3.39 µM; 340,000 compounds, 0.28% hits;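 active means inhibition above the screen-wide average of all tested compounds plus 3 SD, cut at about 25% in these data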;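 further: 0% = enzyme with DMSO only and 100% = wells lacking PAFAH1B3 protein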
Target sequence (Q15102 whole entry, looked up): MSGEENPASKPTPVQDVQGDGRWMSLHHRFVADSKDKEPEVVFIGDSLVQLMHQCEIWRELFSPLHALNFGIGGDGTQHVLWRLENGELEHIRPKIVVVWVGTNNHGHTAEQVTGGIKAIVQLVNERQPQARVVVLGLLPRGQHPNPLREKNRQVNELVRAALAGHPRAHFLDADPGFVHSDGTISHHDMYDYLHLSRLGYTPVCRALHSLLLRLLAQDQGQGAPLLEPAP
pPAFAH FP inh: inhibitors of human plasma PAF acetylhydrolase (pPAFAH) | Q13093 | recombinant pPAFAH, FP-rhodamine probe fluorescence polarization | inhibition, % at 3.39 µM | 330,000 compounds, 1.5% hits | AID 463082;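 active means inhibition above the mean inhibition across the screen plus 3 SD, cut at about 25% in these data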;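 further: inhibitors block binding of the rhodamine activity-based probe so polarization drops; 0% = enzyme with DMSO and 100% = wells lacking pPAFAH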
Target sequence (Q13093 whole entry, looked up): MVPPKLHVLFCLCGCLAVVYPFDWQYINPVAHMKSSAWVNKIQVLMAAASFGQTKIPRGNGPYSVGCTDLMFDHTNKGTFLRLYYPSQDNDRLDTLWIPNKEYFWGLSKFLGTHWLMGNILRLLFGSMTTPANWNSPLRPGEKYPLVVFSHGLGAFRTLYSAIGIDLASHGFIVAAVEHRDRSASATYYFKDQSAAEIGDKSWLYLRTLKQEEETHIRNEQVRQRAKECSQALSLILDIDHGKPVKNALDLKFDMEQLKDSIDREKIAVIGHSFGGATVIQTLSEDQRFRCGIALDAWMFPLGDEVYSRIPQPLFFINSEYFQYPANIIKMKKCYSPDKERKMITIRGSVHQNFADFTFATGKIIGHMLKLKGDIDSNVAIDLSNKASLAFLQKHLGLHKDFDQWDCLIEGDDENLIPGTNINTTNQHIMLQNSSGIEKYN
PAFAH1B2 FP inh: PAFAH1B2 (human) inhibition. P68402. recombinant PAFAH1B2, FP-rhodamine activity probe, fluorescence polarization. inhibition, % at 3.39 µM. 340,000 compounds, 1.2% hits. AID 492953;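 active means inhibition above the mean of all tested compounds plus 3 SD, cut at about 24% in these data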;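 further: 0% = enzyme with DMSO and 100% = wells lacking PAFAH1B2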
ARFGAP1 inhibitor: rat ARFGAP1 inhibition; 360,000 compounds, 0.26% hits; inhibition, % at 16.5 µM; Q62848; Arfgap1-stimulated ARF1 GTP hydrolysis, GDP FP detection; AID 651572;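 active means inhibition above a per-plate limit, mean inhibition of low control wells plus 3 SD, cut at about 25% in these data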;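 further: 0% = DMSO wells with enzyme and 100% = wells lacking Arfgap1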
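System: truncated rat Arfgap1 GAP domain / Medium: HEPES-based buffer, pH 7.5 / Also added: N-terminally truncated human ARF1-GTP substrate / Incubation: enzyme reaction 120 min at 25 °C after 20 min preincubation / Measured by: FP of antibody-bound GDP Alexa 633 tracer, ex 620/em 688 nm / Replicates: singlicate, each compound tested once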
PAFAH2 inh: PAFAH2 (human) inhibition | Q99487 | recombinant PAFAH2, FP-rhodamine activity probe, fluorescence polarization | inhibition, % at 3.39 µM | 340,000 compounds, 0.99% hits;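 active means inhibition above the mean over all tested compounds plus 3 SD, cut at about 30% in these data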;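 further: inhibitors block probe labeling of enzyme so polarization drops; 0% = enzyme with DMSO and 100% = wells lacking PAFAH2 protein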
ASAP1 GAP inh: blocks human ASAP1-stimulated Arf1 GTP hydrolysis; GDP FP detection; 360,000 compounds, 0.19% hits; Q9ULH1; inhibition, % at 16.5 µM; in the data active means inhibition above about 25%;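 further: 0% = vehicle with enzyme and substrate and 100% = no enzyme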
Active calls of the source: *; · = no result given. Compounds with a hit are over-represented: about 2.7% of the library has one in this group of screens.

SMILES	PAFAH1B3 FP inh	pPAFAH FP inh	PAFAH1B2 FP inh	ARFGAP1 inhibitor	PAFAH2 inh	ASAP1 GAP inh
CCN(CC)c1ccc(NC(=O)CSc2ccsc2[N+](=O)[O-])c(C)c1	8.1	28.1*	0.0	1.2	9.8	4.1
CC1(C)Cc2noc(N)c2C(C)(C)N1OC(=O)c1ccccc1	1.4	2.3	2.5	0.3	-0.3	4.2
N#Cc1c(-c2ccccc2)nc(SCC(=O)Nc2ccccc2)[nH]c1=O	13.5	-2.1	7.1	4.6	-2.0	2.4
CC(C)c1ccc(OCCCN2CCC(C(O)(c3ccccc3)c3ccccc3)CC2)cc1	·	·	·	1.4	·	13.6
O=C(COc1ccc2c(c1)OCO2)NCc1cccs1	-1.4	4.6	0.0	1.3	3.4	18.5
Cc1cccc2c(N=Nc3ccc(S(=O)(=O)Nc4ccc(Cl)cc4)cc3[N+](=O)[O-])c(O)[nH]c12	3.1	33.0*	-5.6	2.0	-20.5	12.4
CC(Oc1ccc(Br)cc1)C(=O)Nc1nnc(C2CC2)s1 (stereo not drawn)	2.6	3.1	25.9*	-2.0	1.9	7.2
COc1ccc(Sc2cccc3c2S(=O)(=O)N(C2CC2)C[C@@H](COCc2ccccc2)O3)cc1OC	·	·	·	5.4	·	3.1
Cc1oc2ccc(OCc3ccc(F)cc3)cc2c1C(=O)O	-4.4	-2.1	24.5*	0.5	-1.6	4.1
CCOC(=O)c1sc(N(Cc2ccccc2)C(=O)COC(=O)c2ccccc2O)nc1C	1.5	8.6	41.7*	3.2	-5.1	2.3
O=C(O)CCc1ccc(S(=O)(=O)Nc2cc(C(F)(F)F)ccc2N2CCCC2)cc1	0.9	·	30.1*	-0.8	7.7	-7.2
COc1ccccc1CCn1cnc(-c2cccc(F)c2)c1C(C)C	·	·	·	2.1	·	-5.6
Nc1c(S(=O)(=O)c2cccc(Cl)c2)c2nc3ccccc3nc2n1/N=C/c1ccc(O)c(O)c1	·	71.3*	·	·	·	·
NNC(=O)c1nn(-c2ccccc2)cc1O	·	30.6*	·	·	·	·
NC(=O)c1ccc(NC(=O)CN2C(=O)NC3(CCCCCCC3)C2=O)cc1	11.9	26.4*	2.6	8.6	8.0	-2.7
Cc1ccc(NS(=O)(=O)c2ccc(C(=O)NCc3ccccn3)cc2)cc1	7.0	30.6*	5.7	-9.6	2.3	0.1
CCCCCCCCN1C(=O)[C@@H](CC(=O)NCCCOC)C[C@@]2(C(=O)OC)C1=C[C@H](C(C)(C)C)O[C@@H]2C	·	·	·	-3.8	·	-5.5
CCCCNC(=O)c1ccc(CS(=O)(=O)Cc2ccccc2F)o1	6.2	25.2*	9.1	-2.1	-1.4	-3.1
C[C@@H]1C=CCCO[C@]12C(=O)Nc1ccccc12	·	·	·	-0.6	·	1.1
Cc1[nH]nc(-c2ccc(O)cc2O)c1Oc1ccccc1	4.8	1.7	27.2*	18.0	0.9	6.9
O=S(=O)(NCc1ccccc1)c1ccc(Cl)cc1	6.2	4.8	21.3	-6.4	1.7	-2.6
CC1(C)Cc2c(C#N)c(N3CCN(C(=O)c4ccco4)CC3)nc(-c3ccco3)c2CS1	1.7	31.9*	-3.0	-6.7	17.0	6.5
COc1ccc(OCCCN2CCC(C(O)(c3ccccc3)c3ccccc3)CC2)cc1	·	·	·	4.7	·	7.4
O=S(=O)(NCc1ccccc1)NCc1ccc(Cl)cc1Cl	4.0	1.9	28.4*	6.2	8.7	-6.9
Oc1c(Cl)cc(Cl)cc1C=Nc1cc(C(F)(F)F)ccc1N1CCc2ccccc2C1	4.7	27.8*	4.3	5.8	5.6	-3.5
SMILES	PAFAH1B3 FP inh	pPAFAH FP inh	PAFAH1B2 FP inh	ARFGAP1 inhibitor	PAFAH2 inh	ASAP1 GAP inh
COc1ccc(N2CCN(C(=O)c3cn(CC4CCCCC4)nn3)CC2)cc1	-0.6	28.3*	0.9	-7.6	8.9	1.7
COC(=O)c1ccc(/C=C/C(=O)OCC(=O)Nc2ncc(Cl)cc2Cl)cc1	4.0	-2.9	6.3	-6.7	28.8	20.1
COc1ccc2ccccc2c1C1CC(=O)N2CN(C3CCCCC3)CSC2=C1C#N (stereo not drawn)	-4.5	11.2	4.4	-10.6	4.1	-3.9
CCOC(=O)C1=CCN(S(=O)(=O)c2ccc(Cl)cc2)C1c1cccc(F)c1 (stereo not drawn)	·	·	·	-3.8	·	2.0
Cc1ccc(CCNC(=O)C2CCCN(S(=O)(=O)c3c(C)noc3/C=C/N(C)C)C2)cc1 (stereo not drawn)	3.1	11.0	36.2*	-6.6	6.6	-12.5
Cc1nnc(NC(=O)c2cc(-c3ccco3)nc3ccccc23)s1	6.9	27.2*	2.9	-3.5	5.8	-10.1
O=C(COC(=O)Cc1ccc(Br)cc1)NC12CC3CC(CC(C3)C1)C2	13.8	25.9*	38.3*	5.5	4.4	-1.9
O=C1C=C(Nc2ccccc2O)c2ccccc2C1=O	2.8	19.3	-8.9	-4.2	-12.5	2.5
COc1ccc(CN2C[C@]3(CO)O[C@@H](CO)C[C@@H]3S2(=O)=O)cc1	6.4	7.1	1.5	1.6	-1.0	3.1
COC(=O)CCC(=O)OC1(C)C(=O)C2=CN(Cc3ccco3)C(c3ccc(OC)cc3)=CC2=C(Br)C1=O (stereo not drawn)	·	24.9*	·	·	·	·
O=[N+]([O-])c1cccc(-c2nc(-c3cccs3)c(-c3cccs3)[nH]2)c1	21.8	28.5*	6.2	-1.3	-2.7	-2.6
CCCCCCCCCCCCCC(=O)O	14.4	2.1	35.1*	-4.5	12.5	11.4
CC(/C=C1\SC(=S)N(NS(=O)(=O)c2ccccc2)C1=O)=C\c1ccccc1	8.6	10.4	38.8*	-25.0	7.2	-4.1
C[C@@H]1CN([C@@H](C)CO)C(=O)CCCn2cc(nn2)CO[C@H]1CN(C)C(=O)Nc1ccnc(N2CCOCC2)c1	·	·	·	13.9	·	2.4
CCc1c(-c2cccc(Cl)c2)ncn1CCc1ccccc1OC	·	·	·	-1.7	·	-14.9
COc1ccccc1CC(=O)NC12CC3CC(CC(C3)C1)C2	3.6	-0.5	0.0	3.3	0.5	-2.2
O=c1[nH][nH]c(=O)c2c1[nH]c(=S)n2Cc1ccccc1	1.2	·	7.9	11.4	-3.1	-3.5
CC1(C)Cc2ccccc2C2=C(C(=O)N3CCCCCC3)C(=O)C(=O)N21	-0.4	1.0	61.4*	1.3	0.7	9.9
COc1ccc(/C=C(\C#N)C(=O)Nc2cccc3ncccc23)cc1OC	9.4	0.7	2.3	0.8	-1.1	-0.2
O=C(O)CCCN1C(=O)/C(=C\c2ccc(-c3nc4ccccc4s3)o2)SC1=S	24.6	30.5*	13.1	15.1	40.5*	-0.3
CCN(C(=O)COC(=O)COc1ccc(Cl)c(C)c1)C1CCS(=O)(=O)C1 (stereo not drawn)	0.0	-0.4	3.8	-0.3	10.7	-5.0
O=C(CCS(=O)(=O)c1ccccc1)N1CCN(c2ccc(F)cc2)CC1	3.9	-2.7	1.3	12.1	10.1	4.2
O=C(OCC(=O)c1ccc(Cl)cc1Cl)c1ccc2c(c1)C(=O)N(c1cccc3ncccc13)C2=O	-0.7	2.2	1.0	-3.0	-9.1	113.7*
CC(C)c1ccc(/C=N/n2c(-c3ccccc3)n[nH]c2=S)cc1	12.0	25.0*	4.2	5.6	9.6	-16.1
O=C1C(Cl)=C(N2CCN(c3ccccc3[N+](=O)[O-])CC2)C(=O)c2ccccc21	48.6*	16.2	28.3*	6.0	40.0*	0.0
